Sampled rows, rich in hits. Any-hit rate of the full collection: about 4.1%.
Apaf-1 inh – blocks human Apaf-1 apoptosome activity; reconstituted apoptosome caspase-3 activity, DEVD-Rh110 fluorescence; O14727; hit rate 0.71% among 330,000; inhibition, % at 20 µM; AID 489030; active means inhibition of at least 40% at 20 µM;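 further: plate controls were DMSO wells for no effect and DEVD-CHO caspase inhibitor wells for full effect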
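detection = Rh110 fluorescence intensity | test system = biochemical Apaf-1 apoptosome reconstitution | also added = cytochrome c and DEVD-Rh110 substrate | schedule = 30 min plus 50 min, RT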
Mdm2-MdmX inh – human Mdm2/MdmX binding inhibition | O15151+Q00987 | SaOS-2 split-luciferase Mdm2/MdmX complementation, luminescence | inhibition, % at 8 µM | hit rate 3% among 330,000;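 active means inhibition of at least 50% at 8 µM in the primary screen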
Target sequence (O15151 whole entry, looked up): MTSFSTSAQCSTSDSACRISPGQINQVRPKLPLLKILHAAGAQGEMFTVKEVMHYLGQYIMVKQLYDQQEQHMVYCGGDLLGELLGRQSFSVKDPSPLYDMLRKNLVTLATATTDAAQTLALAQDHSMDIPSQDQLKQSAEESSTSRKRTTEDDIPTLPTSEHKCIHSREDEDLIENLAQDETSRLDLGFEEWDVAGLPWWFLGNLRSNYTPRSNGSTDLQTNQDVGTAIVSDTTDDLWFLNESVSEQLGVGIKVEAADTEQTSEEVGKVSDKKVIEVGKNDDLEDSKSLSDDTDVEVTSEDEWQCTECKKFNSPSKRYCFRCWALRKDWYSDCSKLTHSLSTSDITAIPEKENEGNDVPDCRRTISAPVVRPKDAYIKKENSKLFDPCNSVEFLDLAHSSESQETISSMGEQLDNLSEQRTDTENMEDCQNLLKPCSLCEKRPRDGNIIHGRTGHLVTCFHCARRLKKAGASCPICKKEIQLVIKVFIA
Target sequence (Q00987 whole entry, looked up): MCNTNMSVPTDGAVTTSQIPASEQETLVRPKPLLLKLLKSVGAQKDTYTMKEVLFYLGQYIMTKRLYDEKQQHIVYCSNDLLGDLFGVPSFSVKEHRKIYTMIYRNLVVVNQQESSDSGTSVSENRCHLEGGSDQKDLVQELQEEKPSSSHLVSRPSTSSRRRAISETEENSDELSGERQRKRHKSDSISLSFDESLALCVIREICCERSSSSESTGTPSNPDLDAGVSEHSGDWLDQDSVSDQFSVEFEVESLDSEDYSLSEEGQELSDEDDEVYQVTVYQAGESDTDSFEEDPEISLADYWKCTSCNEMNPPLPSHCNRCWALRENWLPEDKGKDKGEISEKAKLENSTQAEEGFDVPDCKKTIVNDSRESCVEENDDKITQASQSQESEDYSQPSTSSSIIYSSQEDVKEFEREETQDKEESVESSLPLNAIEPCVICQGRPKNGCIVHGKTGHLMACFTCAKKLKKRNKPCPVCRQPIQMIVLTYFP
CHOP UPR activ – apoptotic UPR (CHOP) activation. CHO-CHOP luciferase reporter, luminescence; percent of tunicamycin response over DMSO baseline. activation, % at 10 µM. hit rate 0.34% among 330,000. AID 449763;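 active means at 10 µM dose, activation of 40% or more, normalized to positive control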;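 further: 100% = tunicamycin at 10 µg/mL and 0% = DMSO alone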
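Test system: CHO CHOP reporter cells. Input: 500 CHO-CHOP cells per well. Medium: F12 with 10% FBS. Technique: luciferase luminescence. Measure: percent activation relative to tunicamycin control. Dosing: 10 µM compound, 0.5% DMSO. Timing: 16-18 h cell attachment, then 6 h compound exposure, 37 °C.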
UBC13 inh – human UBC13 polyubiquitination inhibition; P61088; UBC13 polyubiquitin chain formation, TR-FRET; inhibition, % at 20 µM; hit rate 0.47% among 330,000; AID 485273; in the data active means inhibition above about 45%, passing the limit was not always enough
XBP1 UPR activ – adaptive UPR (XBP1) activation. CHO-XBP1 luciferase reporter, IRE1-XBP1 UPR activation, luminescence; percent of tunicamycin response, DMSO as zero. activation, % at 20 µM. hit rate 0.33% among 330,000. AID 463104;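 active means versus positive control, 20 µM dose yields 30% or more activation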;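 further: 100% = tunicamycin at 10 µg/mL and 0% = DMSO only wells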
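Material: CHO-XBP1 cells stably carrying IRE1-XBP1-driven luciferase reporter | Medium: F12 with 10% serum | Compound dosing: 20 µM single concentration, DMSO 1% | Incubation: Overnight seeding at 37 °C, 6 h compound treatment at 37 °C | Detection: Steady-Glo luminescence read | Read-out basis: % activation of reporter signal versus tunicamycin and DMSO controls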
Mdm2-MdmX conf – human Mdm2/MdmX binding inhibition, confirmed; inhibition, % at 8 µM; AID 489028; luminescent assay; shares compounds with Mdm2-MdmX inh; hit rate 55% among 10,000; in the data active means inhibition above about 40%
Full FLuc ctr – full-length luciferase inhibition in Mdm2/MdmX counter-screen | hit rate 77% among 6,200 | shares compounds with Mdm2-MdmX inh | AID 504607 | inhibition, % at 8 µM | SaOS-2 full-length luciferase counterscreen, luminescence;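 active means mean inhibition at 8 µM reaching about 37%, which flags the compound as non-specific, limit read from the data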;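 further: p53-null SaOS-2 cells with luciferase driven by a doxycycline-inducible promoter; compound on cells about two nights before reading with doxycycline added after day one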
* = called active by the depositor.

Screening O=C(O)CC1S/C(=N/N=C/c2ccc(-c3ccc(Cl)c([N+](=O)[O-])c3)o2)NC1=O (configuration not stated) returned Apaf-1 inh 12, Mdm2-MdmX inh -43, CHOP UPR activ 1, UBC13 inh -19 and XBP1 UPR activ 0.
`Brc1cc2c(cc1C1Nc3ccccc3C3C=CCC31)OCO2` (configuration not stated) gave Apaf-1 inh 6, Mdm2-MdmX inh 26, CHOP UPR activ -1, UBC13 inh -12 and XBP1 UPR activ -2.
For O=C(CN1C(=O)/C(=C\c2ccccc2Cl)Oc2ccccc21)NCc1cccnc1 the results were Apaf-1 inh -1, Mdm2-MdmX inh 76*, CHOP UPR activ 0, UBC13 inh -3, XBP1 UPR activ 2 and Mdm2-MdmX conf 1.
`Cc1cc2c(N=NC(=O)C3CC3c3ccccc3)c(O)[nH]c2cc1Br` (configuration not stated) gave Apaf-1 inh 37, Mdm2-MdmX inh 54*, CHOP UPR activ 0, UBC13 inh -18, XBP1 UPR activ -3 and Mdm2-MdmX conf -8.
Screening CCCCC(=O)NC(c1ccc(OC)c(OC)c1)c1c(O)ccc2ccccc12 (configuration not stated) returned Apaf-1 inh 4, Mdm2-MdmX inh -7, CHOP UPR activ 0, UBC13 inh 0 and XBP1 UPR activ 2.
Screening CCCCN(C)CC(O)Cn1cc(/C=C/C(=O)c2ccc(C)cc2)c2ccccc21 (configuration not stated) returned Apaf-1 inh 36, Mdm2-MdmX inh 74*, CHOP UPR activ 1, UBC13 inh 26, XBP1 UPR activ 21 and Mdm2-MdmX conf 20.
Cc1ccc(NC(=O)c2nc[nH]c2C(=O)NCCCCNC(=O)c2[nH]cnc2C(=O)Nc2ccc(C)cc2)cc1 was read as Apaf-1 inh -4, Mdm2-MdmX inh 80*, CHOP UPR activ 14, UBC13 inh 4, XBP1 UPR activ 25 and Mdm2-MdmX conf 21.
For COC(=O)C1=CN(c2cc(C)cc(C)c2)C=C(C(=O)OC)C1c1cccc(F)c1 the results were Apaf-1 inh 22, Mdm2-MdmX inh 53*, CHOP UPR activ -1, UBC13 inh 2, XBP1 UPR activ -1, Mdm2-MdmX conf 37 and Full FLuc ctr 106*.
CSc1ccc(CN2CCC(n3nccc3NC(=O)C3CCOC3)CC2)cc1 (configuration not stated) was read as Apaf-1 inh 2, Mdm2-MdmX inh 21, CHOP UPR activ -1, UBC13 inh 2 and XBP1 UPR activ -1.
`COc1ccc(-c2sc3ccc(N4CCOCC4)cc3c2C#CC2(O)CCCCC2)cc1` gave Apaf-1 inh 17, Mdm2-MdmX inh 76*, CHOP UPR activ -1, UBC13 inh 33, XBP1 UPR activ 3 and Mdm2-MdmX conf 10.
`CC(C)(C)OC(=O)NCCCC[C@H](NC(=O)c1[nH]cnc1C(=O)Nc1ccc(CNC(=O)OC(C)(C)C)cc1)C(=O)OC(C)(C)C` gave Apaf-1 inh 7, Mdm2-MdmX inh 87*, CHOP UPR activ 11, UBC13 inh -43, XBP1 UPR activ 7, Mdm2-MdmX conf 47* and Full FLuc ctr 75*.
Screening CCc1nn(CCCC(=O)N2CCN(c3cccc(C)c3C)CC2)c(=O)c2cc3occc3n12 returned Apaf-1 inh 40, Mdm2-MdmX inh 93*, CHOP UPR activ 12, UBC13 inh 3, XBP1 UPR activ -9, Mdm2-MdmX conf 61* and Full FLuc ctr 78*.
COC(=O)[C@]1(C)N[C@H](CN(C)C(=O)c2ccccc2)[C@@H]2C(=O)N(C)C(=O)[C@@H]21 was read as Apaf-1 inh -9, Mdm2-MdmX inh 4, CHOP UPR activ 3, UBC13 inh 11 and XBP1 UPR activ -3.
CCOC(=S)SCC(=O)Nc1nc(-c2ccccc2)cs1 was read as Apaf-1 inh -19, Mdm2-MdmX inh 60*, CHOP UPR activ 3, UBC13 inh 6, XBP1 UPR activ 4, Mdm2-MdmX conf 57* and Full FLuc ctr 100*.
O=C(Nc1ccc(N2CCOCC2)c(S(=O)(=O)Nc2ccccc2Cl)c1)c1ccccc1 was read as Apaf-1 inh -8, Mdm2-MdmX inh 54*, CHOP UPR activ -3, UBC13 inh 8, XBP1 UPR activ -3 and Mdm2-MdmX conf 14.
`Cc1ccccc1Nc1nc(N)nc(CN(C)c2ccccc2)n1` gave Apaf-1 inh 4, Mdm2-MdmX inh 24, CHOP UPR activ 1, UBC13 inh 5 and XBP1 UPR activ -3.
Screening O=C(Nc1ccccc1)c1nc[nH]c1C(=O)NCCNC(=O)c1[nH]cnc1C(=O)Nc1ccccc1 returned Apaf-1 inh 6, Mdm2-MdmX inh 47, CHOP UPR activ 2, UBC13 inh 3 and XBP1 UPR activ 2.
`Cc1sc2nc(SCC(=O)NCc3ccco3)n(C)c(=O)c2c1C` gave Apaf-1 inh 3, Mdm2-MdmX inh 28, CHOP UPR activ -1, UBC13 inh -8 and XBP1 UPR activ -1.
For C=CC[C@H](CC(=O)N(CCO)Cc1ccccc1)C(=O)N[C@H](COC(=O)[C@@H](CC=C)CC(=O)OC(C)(C)C)c1ccccc1 the results were Apaf-1 inh 21, Mdm2-MdmX inh 31, CHOP UPR activ 1, UBC13 inh 16 and XBP1 UPR activ -4.
Cc1ccc(NC(=O)C2=CC(c3cccs3)=NS(=O)(=O)N2C)cc1 was read as Apaf-1 inh -4, Mdm2-MdmX inh 53*, CHOP UPR activ 0, UBC13 inh -7, XBP1 UPR activ -3 and Mdm2-MdmX conf 12.
Screening CCC(C)c1ccc(S(=O)(=O)N2CCN(c3ccccn3)CC2)cc1 (configuration not stated) returned Apaf-1 inh -6, Mdm2-MdmX inh 19, CHOP UPR activ -1, UBC13 inh 2 and XBP1 UPR activ -2.
`Cn1c(=O)c(C(=O)COC(=O)c2cc(C(F)(F)F)nc3ccccc23)c(N)n(Cc2ccccc2)c1=O` gave Apaf-1 inh -12, Mdm2-MdmX inh 44, CHOP UPR activ 6, UBC13 inh 2 and XBP1 UPR activ -1.
For COCc1nnc(NC(=O)c2ccc(S(=O)(=O)N3CCCc4ccccc43)cc2)o1 the results were Apaf-1 inh -11, Mdm2-MdmX inh 29, CHOP UPR activ 1, UBC13 inh -4 and XBP1 UPR activ 4.
CCOCCCN(C(=O)c1snc(C(N)=O)c1N)C(C(=O)NC1CCCC1)c1ccc(OC)cc1 (configuration not stated) was read as Apaf-1 inh -1, Mdm2-MdmX inh 10, CHOP UPR activ 2, UBC13 inh 2 and XBP1 UPR activ -2.
`CSCCC(NS(=O)(=O)c1ccc(C)c(C(=O)O)c1)C(=O)O` (configuration not stated) gave Apaf-1 inh -12, Mdm2-MdmX inh 11, CHOP UPR activ 1, UBC13 inh -4 and XBP1 UPR activ -2.
Screening CC(=O)N1CCN(CC(=O)Nc2cc(S(=O)(=O)N3CCOCC3)ccc2C)CC1 returned Apaf-1 inh -31, Mdm2-MdmX inh 7, CHOP UPR activ 1, UBC13 inh 15 and XBP1 UPR activ 4.
For CCN1C(=O)[C@H]2[C@H]3CN=C(SCc4ccc(Cl)cc4)N3[C@@](C)(C(=O)OC)[C@H]2C1=O the results were Apaf-1 inh 6, Mdm2-MdmX inh -1, CHOP UPR activ 2 and XBP1 UPR activ 1.

High-throughput results from PubChem BioAssay.
